# Reference: ChEMBL document CHEMBL4665639, “N-Benzylanilines as Fatty Acid Synthesis Inhibitors against Biofilm-related Methicillin-resistant Staphylococcus aureus” (ACS Med Chem Lett, 2019)
# Calls of active or inactive are those of the source. The calls are words filed in the database; no cut-off is given here.
# What was measured:
# Pseudomonas aeruginosa = assay: Antibacterial activity against Pseudomonas aeruginosa assessed as bacterial growth inhibition after 24 hrs by CLSI protocol based broth microdilution assay; format: functional
# Staphylococcus aureus [1] = assay: Antibacterial activity against methicillin-resistant Staphylococcus aureus clinical isolate 16 assessed as bacterial growth inhibition after 24 hrs by CLSI protocol based broth microdilution assay; format: functional
# In short: (§1)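 Broth dilution MIC against 19 multidrug-resistant clinical S. aureus isolates, each taken from a different specimen type.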
# Staphylococcus aureus [2] = assay: Inhibition of Staphylococcus aureus ATCC 6538 fabI expressed in Escherichia coli BL21 (DE3) assessed as oxidation of NADPH to NADP+ using trans-2-octenoyl CoA as substrate incubated for 2 hrs in presence of NADPH by spectrophotometric analysis
# Staphylococcus aureus [3] = assay: Antibacterial activity against methicillin-resistant Staphylococcus aureus clinical isolate 5 assessed as bacterial growth inhibition after 24 hrs by CLSI protocol based broth microdilution assay; format: functional; in short: as §1
# Candida tropicalis = assay: Antifungal activity against Candida tropicalis assessed as fungal growth inhibition after 24 hrs by CLSI protocol based broth microdilution assay; format: functional
# Staphylococcus aureus [4] = assay: Antibacterial activity against methicillin-resistant Staphylococcus aureus clinical isolate 11 assessed as bacterial growth inhibition after 24 hrs by CLSI protocol based broth microdilution assay; format: functional; in short: as §1
# Staphylococcus aureus [5] = assay: Antibacterial activity against methicillin-resistant Staphylococcus aureus clinical isolate 9 assessed as bacterial growth inhibition after 24 hrs by CLSI protocol based broth microdilution assay; format: functional; in short: as §1
# Staphylococcus aureus [6] = assay: Antibacterial activity against methicillin-resistant Staphylococcus aureus clinical isolate 3 assessed as bacterial growth inhibition after 24 hrs by CLSI protocol based broth microdilution assay; format: functional; in short: as §1
# Bacillus cereus = assay: Antibacterial activity against Bacillus cereus assessed as bacterial growth inhibition after 24 hrs by CLSI protocol based broth microdilution assay; format: functional
# Staphylococcus aureus [7] = assay: Antibacterial activity against methicillin-resistant Staphylococcus aureus clinical isolate 18 assessed as bacterial growth inhibition after 24 hrs by CLSI protocol based broth microdilution assay; format: functional; in short: as §1
# Staphylococcus aureus [8] = assay: Antibiofilm activity against methicillin-resistant Staphylococcus aureus clinical isolate 12 assessed as disruption of preformed biofilm up to 2 mg/L after 24 hrs by MTT assay; format: functional, organism-based; conditions: dose mg/L <=2, time 24.0 hrs
# In short: (§2)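 Biofilms of clinical MRSA isolates that form biofilm in culture were preformed for 24 h and then exposed to compound to measure disruption. Significance of control vs treated is given at p < 0.05, 0.01 and 0.001.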
# Staphylococcus aureus [9] = assay: Antibacterial activity against methicillin-resistant Staphylococcus aureus clinical isolate 4 assessed as bacterial growth inhibition after 24 hrs by CLSI protocol based broth microdilution assay; format: functional; in short: as §1
# Staphylococcus aureus [10] = assay: Antibiofilm activity against methicillin-resistant Staphylococcus aureus clinical isolate 11 assessed as disruption of preformed biofilm up to 2 mg/L after 24 hrs by MTT assay; format: functional, organism-based; conditions: dose mg/L <=2, time 24.0 hrs; in short: as §2
# Staphylococcus aureus [11] = assay: Antibacterial activity against methicillin-resistant Staphylococcus aureus clinical isolate 1 assessed as bacterial growth inhibition after 24 hrs by CLSI protocol based broth microdilution assay; format: functional; in short: as §1
# Staphylococcus aureus [12] = assay: Antibiofilm activity against methicillin-resistant Staphylococcus aureus ATCC 43300 assessed as inhibition of biofilm at 0.5 to 2 mg/L after 24 hrs by MTT assay; format: functional, organism-based; conditions: dose mg/L 0.5-2, time 24.0 hrs
# In short: (§3)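 Biofilm growth of MRSA ATCC 43300 measured in the presence of compound in cultivation plates, with a DMSO control. Significance of control vs treated is given at p < 0.05, 0.01 and 0.001.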
# Staphylococcus aureus [13] = assay: Antibiofilm activity against methicillin-resistant Staphylococcus aureus clinical isolate 3 assessed as disruption of preformed biofilm up to 2 mg/L after 24 hrs by MTT assay; format: functional, organism-based; conditions: dose mg/L <=2, time 24.0 hrs; in short: as §2
# Staphylococcus aureus [14] = assay: Binding affinity to Staphylococcus aureus ATCC 6538 fabI expressed in Escherichia coli BL21 (DE3) assessed as tetramer transition of partial dimer resulting in peak shift at 1:10:10 ratio incubated for overnight in presence of NADP+ by analytical size exclusion chromatography; conditions: time 12.0 hrs
# Enterococcus faecium = assay: Antibacterial activity against Enterococcus faecium assessed as bacterial growth inhibition after 24 hrs by CLSI protocol based broth microdilution assay; format: functional
# Staphylococcus aureus [15] = assay: Antibacterial activity against methicillin-resistant Staphylococcus aureus clinical isolate 17 assessed as bacterial growth inhibition after 24 hrs by CLSI protocol based broth microdilution assay; format: functional; in short: as §1
# GES1 = assay: Cytotoxicity against human GES1 cells assessed as reduction in cell viability at 80 mg/L after 24 hrs by MTT assay relative to control; format: cell-based; conditions: ges1, 24 h, at 80 µg/mL
# Staphylococcus aureus [16] = assay: Antibacterial activity against methicillin-resistant Staphylococcus aureus clinical isolate 7 assessed as bacterial growth inhibition after 24 hrs by CLSI protocol based broth microdilution assay; format: functional; in short: as §1
# Staphylococcus aureus [17] = assay: Antibiofilm activity against methicillin-resistant Staphylococcus aureus clinical isolate 16 assessed as disruption of preformed biofilm up to 2 mg/L after 24 hrs by MTT assay; format: functional, organism-based; conditions: dose mg/L <=2, time 24.0 hrs; in short: as §2
# Staphylococcus aureus [18] = assay: Antibacterial activity against methicillin-resistant Staphylococcus aureus clinical isolate 10 assessed as bacterial growth inhibition after 24 hrs by CLSI protocol based broth microdilution assay; format: functional; in short: as §1
# Staphylococcus aureus [19] = assay: Antibiofilm activity against methicillin-resistant Staphylococcus aureus clinical isolate 6 assessed as disruption of preformed biofilm up to 2 mg/L after 24 hrs by MTT assay; format: functional, organism-based; conditions: dose mg/L <=2, time 24.0 hrs; in short: as §2
# Staphylococcus aureus [20] = assay: Antibacterial activity against methicillin-resistant Staphylococcus aureus clinical isolate 6 assessed as bacterial growth inhibition after 24 hrs by CLSI protocol based broth microdilution assay; format: functional; in short: as §1
# Staphylococcus aureus [21] = assay: Antibacterial activity against methicillin-resistant Staphylococcus aureus clinical isolate 15 assessed as bacterial growth inhibition after 24 hrs by CLSI protocol based broth microdilution assay; format: functional; in short: as §1
# Staphylococcus aureus [22] = assay: Antibiofilm activity against methicillin-resistant Staphylococcus aureus clinical isolate 2 assessed as disruption of preformed biofilm up to 2 mg/L after 24 hrs by MTT assay; format: functional, organism-based; conditions: dose mg/L <=2, time 24.0 hrs; in short: as §2
# Staphylococcus aureus [23] = assay: Antibiofilm activity against methicillin-resistant Staphylococcus aureus clinical isolate 5 assessed as disruption of preformed biofilm up to 2 mg/L after 24 hrs by MTT assay; format: functional, organism-based; conditions: dose mg/L <=2, time 24.0 hrs; in short: as §2
# Staphylococcus aureus [24] = assay: Antibacterial activity against methicillin-resistant Staphylococcus aureus clinical isolate 13 assessed as bacterial growth inhibition after 24 hrs by CLSI protocol based broth microdilution assay; format: functional; in short: as §1
# Staphylococcus aureus [25] = assay: Antibiofilm activity against methicillin-resistant Staphylococcus aureus clinical isolate 4 assessed as disruption of preformed biofilm up to 2 mg/L after 24 hrs by MTT assay; format: functional, organism-based; conditions: dose mg/L <=2, time 24.0 hrs; in short: as §2
# Staphylococcus aureus [26] = assay: Antibiofilm activity against methicillin-resistant Staphylococcus aureus ATCC 43300 assessed as reduction in biofilm biomass at 0.5 to 4 mg/L after 24 hrs by MTT assay; format: functional, organism-based; conditions: dose mg/L 0.5-4, time 24.0 hrs; in short: as §3
# Staphylococcus aureus [27] = assay: Antibacterial activity against methicillin-resistant Staphylococcus aureus clinical isolate 14 assessed as bacterial growth inhibition after 24 hrs by CLSI protocol based broth microdilution assay; format: functional; in short: as §1
# Staphylococcus aureus [28] = assay: Antibacterial activity against methicillin-resistant Staphylococcus aureus clinical isolate 2 assessed as bacterial growth inhibition after 24 hrs by CLSI protocol based broth microdilution assay; format: functional; in short: as §1
# Staphylococcus aureus [29] = assay: Antibacterial activity against methicillin-resistant Staphylococcus aureus clinical isolate 8 assessed as bacterial growth inhibition after 24 hrs by CLSI protocol based broth microdilution assay; format: functional; in short: as §1
# L02 = assay: Cytotoxicity against human L02 cells assessed as reduction in cell viability at 80 mg/L after 24 hrs by MTT assay relative to control; format: cell-based; conditions: l02, 24 h, at 80 µg/mL
# Candida albicans = assay: Antifungal activity against Candida albicans assessed as fungal growth inhibition after 24 hrs by CLSI protocol based broth microdilution assay; format: functional
# Staphylococcus aureus [30] = assay: Antibacterial activity against methicillin-resistant Staphylococcus aureus clinical isolate 12 assessed as bacterial growth inhibition after 24 hrs by CLSI protocol based broth microdilution assay; format: functional; in short: as §1
# Staphylococcus aureus [31] = assay: Antibiofilm activity against methicillin-resistant Staphylococcus aureus clinical isolate 18 assessed as disruption of preformed biofilm up to 2 mg/L after 24 hrs by MTT assay; format: functional, organism-based; conditions: dose mg/L <=2, time 24.0 hrs; in short: as §2
# Staphylococcus aureus [32] = assay: Antibiofilm activity against methicillin-resistant Staphylococcus aureus ATCC 43300 assessed as reduction in biofilm biomass up to 1 mg/L after 24 hrs by scanning electronic microscopic imaging analysis; format: functional, organism-based; conditions: dose mg/L <=1, time 24.0 hrs
# In short: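 Scanning electron microscopy of 24 h MRSA ATCC 43300 biofilm, untreated or grown with stepwise increasing compound concentrations.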
# Staphylococcus aureus [33] = assay: Antibacterial activity against methicillin-resistant Staphylococcus aureus clinical isolate 19 assessed as bacterial growth inhibition after 24 hrs by CLSI protocol based broth microdilution assay; format: functional; in short: as §1
# Staphylococcus aureus [34] = assay: Antibacterial activity against Staphylococcus aureus assessed as bacterial growth inhibition after 24 hrs by CLSI protocol based broth microdilution assay; format: functional
# Escherichia coli = assay: Antibacterial activity against Escherichia coli assessed as bacterial growth inhibition after 24 hrs by CLSI protocol based broth microdilution assay; format: functional
# Staphylococcus aureus [35] = assay: Antibiofilm activity against methicillin-resistant Staphylococcus aureus clinical isolate 17 assessed as disruption of preformed biofilm up to 2 mg/L after 24 hrs by MTT assay; format: functional, organism-based; conditions: dose mg/L <=2, time 24.0 hrs; in short: as §2
structure (smiles),measurement,setting,value
Oc1c(Br)cc(Cl)cc1CNc1cc(C(F)(F)F)ccc1Cl,MIC,Pseudomonas aeruginosa,≥ 64 µg/mL
same,MIC,Staphylococcus aureus [1],≤ 1 µg/mL
same,inhibition,Staphylococcus aureus [2],Active
same,MIC,Staphylococcus aureus [3],≤ 1 µg/mL
same,MIC,Candida tropicalis,≥ 64 µg/mL
same,MIC,Staphylococcus aureus [4],≤ 1 µg/mL
same,MIC,Staphylococcus aureus [5],≤ 1 µg/mL
same,MIC,Staphylococcus aureus [6],≤ 1 µg/mL
same,MIC,Bacillus cereus,≤ 2 µg/mL
same,MIC,Staphylococcus aureus [7],≤ 1 µg/mL
same,Activity,Staphylococcus aureus [8],Active
same,MIC,Staphylococcus aureus [9],≤ 1 µg/mL
same,Activity,Staphylococcus aureus [10],Active
same,MIC,Staphylococcus aureus [11],≤ 1 µg/mL
same,inhibition,Staphylococcus aureus [12],Active
same,Activity,Staphylococcus aureus [13],Active
same,Activity,Staphylococcus aureus [14],Active
same,MIC,Enterococcus faecium,≤ 2 µg/mL
same,MIC,Staphylococcus aureus [15],≤ 1 µg/mL
same,Activity,GES1,50%
same,MIC,Staphylococcus aureus [16],≤ 1 µg/mL
same,Activity,Staphylococcus aureus [17],Active
same,MIC,Staphylococcus aureus [18],≤ 1 µg/mL
same,Activity,Staphylococcus aureus [19],Active
same,MIC,Staphylococcus aureus [20],≤ 1 µg/mL
same,MIC,Staphylococcus aureus [21],≤ 1 µg/mL
same,Activity,Staphylococcus aureus [22],Active
same,Activity,Staphylococcus aureus [23],Active
same,MIC,Staphylococcus aureus [24],≤ 1 µg/mL
same,Activity,Staphylococcus aureus [25],Active
same,Activity,Staphylococcus aureus [26],Active
same,MIC,Staphylococcus aureus [27],≤ 1 µg/mL
same,MIC,Staphylococcus aureus [28],≤ 1 µg/mL
same,MIC,Staphylococcus aureus [29],≤ 1 µg/mL
same,Activity,L02,50%
same,MIC,Candida albicans,≥ 64 µg/mL
same,MIC,Staphylococcus aureus [30],≤ 1 µg/mL
same,Activity,Staphylococcus aureus [31],Active
same,inhibition,Staphylococcus aureus [32],Active
same,MIC,Staphylococcus aureus [33],≤ 1 µg/mL
same,MIC,Staphylococcus aureus [34],≤ 2 µg/mL
same,MIC,Escherichia coli,≥ 64 µg/mL
same,Activity,Staphylococcus aureus [35],Active
